DENV2 CPE rescue: inhibitors of DENV2 cytopathic effect, primary screen, cell-based, plate reader, single concentration; DENV2-infected cells, cytopathic effect rescue; CPE inhibition, % at 9.99 µM; hit rate 1.7% among 350,000; AID 651640, 2012; in the data active = CPE inhibition above about 20%, passing the limit was not always enough; inconclusive = no clear call, values can overlap the other calls; tested in BHK-21 cells;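 also: 0% = median of neutral control wells and 100% = median of positive control wells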
CaV13 FRET inh: Primary screen for inhibitors of IQ motif and Ca2+-dependent inactivation inhibitor domain binding in CACNA1D, Förster resonance energy transfer in living cells, …; HEK cells, CFP/YFP FRET ICDI-IQ, plate reader, 10 min; percent FRET-ratio fall versus neutral wells; inhibition, % at 12.3 µM; hit rate 0.098% among 340,000;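 active = mean replicate inhibition of at least 30% and at least 1% of replicates passing that level; inconclusive = only one of the two criteria is met; inactive = neither criterion is met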;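 also: 0% = median of the neutral control wells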
MLL AF4-AF9 inh: inhibitors of AF4 peptide binding to AF9, primary screen, biochemical, AlphaScreen, biotin-AF4 peptide, FLAG-AF9, single point | inhibition, % at 10 µM | Protein AF-9 (Homo sapiens), P42568 | hit rate 0.47% among 350,000;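 active = every replicate reaching a set inhibition limit, whatever the replicate mean, cut at about 25% in these data; inconclusive = mean inhibition reaches that limit but some replicates miss it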;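 also: 0% = plate neutral control median and 100% = total signal loss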
SIRT5 inh: SIRT5 desuccinylase inhibitors, primary screen, biochemical, fluorescence imaging, single point, set 5; NAD-dependent protein deacylase sirtuin-5, mitochondrial (Homo sapiens), Q9NXA8; Purified SirT5, succinyl-peptide AMC, trypsin-coupled fluorescence; inhibition, % at 15 µM; hit rate 1.1% among 330,000; in the data active = inhibition above about 15%; inconclusive = no clear call, values can overlap the other calls
Target sequence (Q9NXA8 whole entry, looked up): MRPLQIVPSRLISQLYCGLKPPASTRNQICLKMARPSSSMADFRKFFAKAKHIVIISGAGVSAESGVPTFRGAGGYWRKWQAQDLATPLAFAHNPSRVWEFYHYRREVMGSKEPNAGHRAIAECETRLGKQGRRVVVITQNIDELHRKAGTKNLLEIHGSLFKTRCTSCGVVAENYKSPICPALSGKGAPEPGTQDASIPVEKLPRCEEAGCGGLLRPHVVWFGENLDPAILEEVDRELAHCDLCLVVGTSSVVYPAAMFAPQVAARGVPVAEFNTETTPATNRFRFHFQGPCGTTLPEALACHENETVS
S100A4 inh HTS: inhibitors of S100A4-myosin IIA peptide binding, primary screen, biochemical, fluorescence polarization, TAMRA-MyoIIA peptide | hit rate 0.14% among 360,000 | Protein S100-A4 (Homo sapiens), P26447 | inhibition, % at 10.7 µM;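 active = mean inhibition of at least 70% across replicates, with every replicate also reaching that level; inconclusive = mean inhibition reaches 70% but some replicates fall short; inactive = mean inhibition below 70%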
Target sequence (P26447 whole entry, looked up): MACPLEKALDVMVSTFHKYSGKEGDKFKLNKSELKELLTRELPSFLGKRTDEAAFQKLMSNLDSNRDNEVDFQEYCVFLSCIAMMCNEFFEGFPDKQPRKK
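Compound dosing: one dose per compound; test system: human S100A4 monomer with TAMRA-labelled myosin IIA peptide; probe or stimulus: TAMRA-labelled myosin IIA heavy-chain peptide probe, 5 nM; medium: HEPES buffer with Ca2+, pH 7.2; schedule: 5 min incubation before reading; benchmarks: neutral control DMSO, positive control TFP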
The depositor's hits bear a star; ? = inconclusive; . = no result given; ! = a repeat was not active. A selection: hits, their analogues and other compounds. The true share with any hit is near 2.7%.

SMILES	DENV2 CPE rescue	CaV13 FRET inh	MLL AF4-AF9 inh	SIRT5 inh	S100A4 inh HTS
O=C1CCC(C(=O)OCC(=O)Nc2ccccc2Br)=NN1	?	-5.2	-2.0	.	-3.9
O=C(NC[C@H]1N[C@@H](CO)[C@H]1c1ccc(-c2ccccc2)cc1)c1ccccc1F	8.2	.	-2.6	3.3	1.5
O=C(O)c1cccc(N2C(=O)/C(=C/c3ccc(SCc4ccc(Cl)cc4)o3)SC2=S)c1	-2.8	-5.3	0.3	20.9*	4.5
COc1ccc2c3c(n(C)c2c1)[C@H](CO)NCC31CCN(Cc2cc(F)ccc2F)CC1	-6.4	.	25.5*	7.3	0.3
Cc1ccc(NC(=O)n2ccc(-c3ccc(-n4ccnc4)cc3)n2)cc1	-4.5	-4.0	-0.6	16.8*	-5.3
COc1ccc(Br)c(-c2nnc(CS(=O)(=O)c3ccccc3)o2)c1	8.6	-2.3	-0.5	.	-3.4
O=C(NCC[C@@H]1CC[C@@H](NS(=O)(=O)c2ccc(Cl)cc2)[C@H](CO)O1)c1ccccc1F	-4.0	.	-1.9	18.2*	10.8
Nc1ncnc2c1ncn2[C@@H]1O[C@H](C(=O)N[C@@H](CCc2ccccc2)C(=O)N2CCN(C(=O)N3CCCCC3)CC2)[C@@H](O)[C@H]1O	-2.3	-2.2	.	-0.3	-0.7
CCCN(C)C[C@@H]1Oc2cc(C#Cc3cccnc3)ccc2S(=O)(=O)N([C@H](C)CO)C[C@@H]1C	-1.4	.	0.8	-0.4	-2.7
COc1cccc(CN(C)C(=O)[C@@H](Cc2ccccc2)NC(=O)[C@H]2O[C@@H](n3ccc(=O)[nH]c3=O)[C@H](O)[C@@H]2O)c1	21.6*	-2.1	.	0.6	-0.1
O=C(N[C@H]1CC[C@H](CCNC(=O)C2CCCC2)O[C@@H]1CO)c1ccncc1	25.4*	.	-0.5	-1.3	-1.7
COc1cc(OC)cc(-c2c(-c3cccs3)c3cc(-c4ccc5c(c4)OCO5)ccc3n2C)c1	14.0	-4.8	-2.2	.	3.8
COc1ccc2c3c(n(C)c2c1)[C@@H](CO)N(C(=O)NC(C)C)CC31CCN(CC2CCCCC2)CC1	10.3	.	0.9	.	7.4
N#Cc1ccc(-c2ccc([C@@H]3[C@H](CO)N4CCCCN(S(=O)(=O)c5ccccc5)C[C@@H]34)cc2)cc1	23.4*	.	0.2	-1.7	-2.5
O=C(NCc1nc2ccccc2[nH]1)C1=C[C@H](C2CCCCC2)C[C@H](OCc2ccc(CO)cc2)O1	21.1*!	-10.5	0.8	7.3	-1.5
COC(=O)C[C@H]1CC[C@@H](N)[C@H](CO)O1	6.5	.	-1.4	-0.2	-4.1
CC(=O)O[C@H]1CC[C@@]2(C)[C@@H](CC[C@H]3[C@@H]4CC[C@H](C(C)O)[C@@]4(C)CC(=O)[C@@H]32)C1 (some centres not stated)	37.3*	-10.5	-0.2	22.6*	-1.2
COc1ccc(S(=O)(=O)Nc2ccc3c(c2)C(=O)N([C@H](C)CO)C[C@@H](C)[C@@H](CN(C)S(C)(=O)=O)OCCCC[C@@H](C)O3)cc1	49.0*	.	-2.2	-1.1	-14.7
COC(=O)c1cc2c(c3c4cc(C)ccc4n(S(=O)(=O)c4ccc(C)cc4)c13)C(=O)N(Cc1ccccc1OC)C2	-3.6	-6.6	-1.3	.	1.9
Cc1noc(C)c1NC(=O)Nc1cccc2c1O[C@@H](CN(C)Cc1ccc(C(=O)Nc3ccccc3N)cc1)[C@@H](C)CN([C@H](C)CO)C2=O	-9.2	.	4.6	.	-2.5
C[C@@H]1CN([C@@H](C)CO)C(=O)Cc2cc(NS(=O)(=O)c3cccs3)ccc2O[C@H]1CN(C)Cc1ccc(C(F)(F)F)cc1	-5.0	.	2.7	16.0*	-7.2
C[C@H](CO)N1C[C@H](C)[C@H](CN(C)C(=O)NC2CCCC2)Oc2cc(/C=C/c3ccccc3)ccc2S1(=O)=O	-2.8	.	7.7	16.2*	-4.5
C[C@H]1CN([C@@H](C)CO)C(=O)Cc2cc(NC(=O)Nc3ccc4c(c3)OCO4)ccc2O[C@H]1CN(C)Cc1ccccc1	46.1*	.	13.6	1.2	-20.2
C[C@H](O)C#Cc1ccc2c(c1)O[C@H](CN(C)Cc1ccccc1)[C@H](C)CN([C@H](C)CO)S2(=O)=O	13.9	.	0.2	-2.7	-16.3
CCn1cc(C(=O)O)c(=O)c2cnc(N3CCN(C(=S)NC(=O)c4ccc(OC)cc4)CC3)nc21	3.1	-2.9	-3.1	29.3*	0.1
SMILES	DENV2 CPE rescue	CaV13 FRET inh	MLL AF4-AF9 inh	SIRT5 inh	S100A4 inh HTS
CO/N=C/C(C#N)=C/c1cc(C(=O)c2ccccc2)cn1C	46.3*	-4.3	-0.9	-1.8	-1.4
O=C(NCCN1CCC(n2c(=O)[nH]c3ccccc32)CC1)c1ccccc1	20.2*	-5.5	-2.1	-3.0	15.1
O=C(C[C@@H]1CC[C@H]2[C@@H](COC[C@H](O)CN2CCc2ccccc2)O1)NCc1ccc(Oc2ccccc2)cc1	23.6*	.	6.9	3.0	-14.0
Cc1cccc(NC(=O)CSc2nnc(-c3n[nH]c4ccccc34)o2)c1	-0.3	-5.4	-6.5	15.5*	0.9
O=S(=O)(c1cccs1)N1CCCCN2[C@@H](CO)[C@@H](c3ccc(C4=CCCC4)cc3)[C@@H]2C1	9.6	.	3.3	3.7	-1.9
CC(C)CC#Cc1ccc([C@H]2[C@@H](CO)N3C(=O)CN(C(=O)Nc4cc(F)ccc4F)C[C@@H]23)cc1	0.6	.	-2.6	8.4	-2.5
CCCCNC(=S)NNC(=O)c1ccc2c(c1)OCO2	141.7*	-5.5	-1.9	.	1.9
Cc1ccc(S(=O)(=O)Nc2ccc3c(c2)CC(=O)N([C@@H](C)CO)C[C@@H](C)[C@@H](CN(C)S(=O)(=O)c2ccc(Cl)cc2)O3)cc1	-6.6	.	.	.	.
CN(C)CC#Cc1ccc([C@@H]2[C@@H](CO)N3CCCCN(C(=O)CN(C)C)C[C@H]23)cc1	?	.	6.9	24.8*	6.9
Clc1ccc(C2=NCCN2)cc1	.	-17.9	-7.1	111.5*	0.7
O=C(C[C@H]1CC[C@H]2[C@@H](COC[C@H](O)CN2C(=O)c2ccccc2F)O1)NCc1ccc(Cl)cc1	1.5	.	-0.9	0.4	-74.3
C[C@H](CO)N1C[C@H](C)[C@H](CN(C)S(=O)(=O)c2cn(C)cn2)Oc2ncc(-c3cccc(F)c3)cc2C1=O	7.4	.	-1.1	-2.4	14.6
Cc1sc2nc(N3CCOCC3)[nH]c(=O)c2c1-c1ccccc1	13.8	-4.8	0.7	31.3*	-5.2
CC[C@@]12C(=O)N(c3ccc(C)cc3)C(=O)N1[C@H](c1ccc(OC)cc1)[C@@H]1C(=O)N(C(C)(C)C)C(=O)[C@@H]12	18.3	-3.8	-1.2	20.2*	-6.7
C[C@H]1CN([C@@H](C)CO)C(=O)c2cc(-c3ccccc3F)cnc2O[C@@H]1CN(C)Cc1ccccc1	?	.	0.3	-1.1	14.9
CCC(=O)N1CC[C@@H]2[C@H]1c1cc(C#Cc3cccc(F)c3)ccc1N(C)[C@H]2CO	127.1*	.	4.5	-1.9	-25.2

Assay outcomes as filed in PubChem BioAssay.
